From article PMC7195875 (Science signaling, 2018)

Columns and labels:
[1] = system: Dectin-1; assay: Curdlan-induced TNFα release from primary macrophages; assay type: cell-based, mouse; details: six hours
Procedure, shortened: (§1)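 Macrophages came from bone marrow of female C57BL/6 mice, grown 6 d in DMEM with 10% FCS and 30% L-cell-conditioned medium. Cells were stimulated with the respective agonist for 6 h alongside graded test compound concentrations. TNFα in supernatants was measured by ELISA. Means ± SD of 3 independent experiments.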

[2] = biological target: TIR-domain of MyD88 / full length MyD88 (Homo sapiens, UniProt Q99836); assay: Co-IP of MyD88 TIR-domain with full-length MyD88 in HEK293T cells; assay type: cell-based
Procedure, shortened: (§2)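 HEK293T cells were transfected by Lipofectamine with epitope-tagged MyD88: FLAG full-length plus HA-TIR domain or DD domain. Test compound or DMSO was added 7 h post-transfection, and cells were lysed at 20 h for 20 min at 4 °C in HEPES pH 7.5 buffer with 0.5% NP-40. Cleared lysates underwent FLAG M2 resin IP for 1 h at 4 °C, then immunoblotting with densitometry. Blots represent 4 independent experiments.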

[3] = biological target: MyD88 homodimerization (UniProt P0AES6+Q99836); assay: Co-immunoprecipitation with MyD88-GyrB in RAW264.7 cells; assay type: cell-based, mouse; details: co-IP
[4] = system: Dectin-1; assay: Western blot of signaling after Curdlan; assay type: cell-based, mouse
Procedure, shortened: (§3)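 Bone-marrow macrophages (6 d culture in L-cell-conditioned medium) were stimulated with the respective agonist with or without test compound. Lysates were immunoblotted for the indicated signaling proteins, with total p38 as loading control. Blots are representative of 3 independent experiments.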

[5] = system: TLR7; assay: Western blot of NF-κB- and MAPK-pathway activation after R848; assay type: cell-based, mouse
Procedure, shortened: as §3

[6] = system: TLR9; assay: CpG-DNA-induced TNFα release from primary macrophages; assay type: cell-based, mouse; details: six hours
Procedure, shortened: as §1

[7] = biological target: full length human estrogen receptor β (Homo sapiens, UniProt Q92731); assay: Competitive radiometric estrogen receptor binding assay, ERβ; details: relative binding affinity, estradiol = 100
[8] = biological target: T1, full length human estrogen receptor α (Homo sapiens, UniProt P03372); assay: Competitive radiometric estrogen receptor binding assay, ERα; details: relative binding affinity, estradiol = 100
T1 sequence (P03372 1-595): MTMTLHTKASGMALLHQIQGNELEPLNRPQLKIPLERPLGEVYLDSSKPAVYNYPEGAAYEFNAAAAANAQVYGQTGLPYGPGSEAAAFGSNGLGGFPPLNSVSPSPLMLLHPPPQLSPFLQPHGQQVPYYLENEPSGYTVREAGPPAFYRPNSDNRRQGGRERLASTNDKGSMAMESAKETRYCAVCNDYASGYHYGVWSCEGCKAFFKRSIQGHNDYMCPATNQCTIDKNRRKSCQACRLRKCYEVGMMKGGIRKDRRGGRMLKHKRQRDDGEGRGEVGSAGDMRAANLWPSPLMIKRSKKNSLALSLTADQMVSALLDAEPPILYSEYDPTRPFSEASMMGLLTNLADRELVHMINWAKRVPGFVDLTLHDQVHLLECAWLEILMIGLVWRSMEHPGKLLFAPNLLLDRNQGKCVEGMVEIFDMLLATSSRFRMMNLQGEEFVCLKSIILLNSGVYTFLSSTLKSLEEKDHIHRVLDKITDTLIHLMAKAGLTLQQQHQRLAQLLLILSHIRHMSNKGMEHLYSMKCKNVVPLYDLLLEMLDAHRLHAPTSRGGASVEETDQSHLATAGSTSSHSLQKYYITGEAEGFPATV

[9] = system: TLR7; assay: R848-induced TNFα release from primary macrophages; assay type: cell-based, mouse; details: six hours
Procedure, shortened: as §1

[10] = biological target: MyD88 signaling complex (UniProt P0AES6+Q99836); assay type: cell-based, mouse; details: 10 μM MPP, 1 μM CpG-DNA, RAW264.7
Procedure, shortened: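 RAW264.7 cells stably expressing FLAG-MyD88-GyrB were SILAC-labelled (light/medium/heavy) in Arg/Lys-free RPMI with 10% dialysed FBS. Heavy cells got 10 μM test compound for 20 min; medium and heavy were then stimulated with 1 μM CpG-DNA for 60 min. […] Quantitative MS gave fold-change versus unstimulated cells, with unique peptides counted.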

[11] = system: RAW264.7 cells; assay: Toxicity; assay type: cell-based, mouse; details: read-out: TLR9 Toxicity EC50, Table 1
[12] = biological target: DD-domain of MyD88 / full length MyD88 (Homo sapiens, UniProt Q99836); assay: Co-IP of MyD88 DD-domain with full-length MyD88 in HEK293T cells; assay type: cell-based
Procedure, shortened: as §2

[13] = system: TLR9; assay: Western blot of IκBα degradation and MAPK phosphorylation after CpG-DNA; assay type: cell-based, mouse
Procedure, shortened: as §3

[14] = biological target: MyD88-GyrB (UniProt P0AES6+Q99836); assay: NF-κB luciferase reporter, MyD88-GyrB HEK293T cells, coumermycin-induced; assay type: cell-based, human
Procedure, shortened: (§4)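 HEK293T NF-κB luciferase reporter clones carried three NF-κB sites and GyrB fusions introduced by viral transduction with antibiotic selection. Cells received 100 nM coumermycin A1 plus test compound at 10 concentrations (56 μM–2.8 nM) in triplicate, 0.24% final DMSO. After 24 h, AlamarBlue (1 h, 37 °C) measured viability, then SteadyLite luminescence. Values were normalised to coumermycin alone (0%) and coumermycin + 30 μM PS-1145 (100%).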

[15] = system: TLR2; assay: Pam3Cys-induced TNFα release from primary macrophages; assay type: cell-based, mouse; details: six hours
Procedure, shortened: as §1

[16] = system: TLR4; assay: LPS-induced TNFα release from primary macrophages; assay type: cell-based, mouse; details: six hours
Procedure, shortened: as §1

[17] = biological target: TIRAP-GyrB (UniProt P0AES6+Q99JY1); assay: NF-κB luciferase reporter, TIRAP-GyrB HEK293T cells, coumermycin-induced; assay type: cell-based, human
Procedure, shortened: as §4

[18] = system: R848-induced PBMC; details: read-out: IC50 on R848-induced PBMC; cited from earlier work
[19] = system: IL-1β-induced NF-κB activity; details: read-out: IC50 for IL-1β-induced NF-κB activity; cited from earlier work

Sequence of full length human estrogen receptor β (Q92731 whole entry): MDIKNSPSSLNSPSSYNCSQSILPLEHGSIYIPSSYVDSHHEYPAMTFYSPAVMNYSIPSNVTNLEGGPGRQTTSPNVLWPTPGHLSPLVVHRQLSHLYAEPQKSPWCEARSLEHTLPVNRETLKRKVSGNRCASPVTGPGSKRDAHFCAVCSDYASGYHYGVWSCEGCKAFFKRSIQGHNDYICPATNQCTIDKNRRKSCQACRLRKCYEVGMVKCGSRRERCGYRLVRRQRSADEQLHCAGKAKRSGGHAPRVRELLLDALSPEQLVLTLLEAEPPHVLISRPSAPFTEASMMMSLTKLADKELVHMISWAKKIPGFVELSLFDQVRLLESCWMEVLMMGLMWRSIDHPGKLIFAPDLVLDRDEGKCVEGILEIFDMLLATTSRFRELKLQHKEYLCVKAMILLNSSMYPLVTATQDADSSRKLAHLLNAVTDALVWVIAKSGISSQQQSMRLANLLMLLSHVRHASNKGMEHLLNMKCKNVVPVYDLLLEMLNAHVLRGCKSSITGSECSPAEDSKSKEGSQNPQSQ

## Cc1c(-c2ccc(O)cc2)nn(-c2ccc(O)cc2)c1-c1ccc(OCCN2CCCCC2)cc1 [MPP, methyl-piperidino-pyrazole]
[1]
  TNFα release induced by Curdlan: did not reduce TNFα release
[2]
  interaction of the TIR-domain with full length MyD88: strongly reduced
[3]
  recruitment of endogenous MyD88 and IRAK4 to GyrB-MyD88: inhibited recruitment of endogenous MyD88 and IRAK4
[4]
  Curdlan-induced cell activation: remained largely unaffected
[5]
  block of NF-κB- and MAPK-pathway activation downstream of R848: not completely
[6]
  TNFα release, CpG-DNA (TLR9): interfered with TNFα release
[7]
  RBA ERβ: 0.05 ± 0.01
[8]
  RBA ERα: 12 ± 2
[9]
  TNFα release, Resiquimod (R848; TLR7): interfered with TNFα release
[10]
  recruitment of activation-dependent MyD88-interacting proteins, including IRAK4: almost completely blocked recruitment
[11]
  EC50: 13.2 ± 2.4 µM
[12]
  interaction of the DD-domain with full length MyD88: but not the DD-domain
[13]
  block of IκBα degradation and MAPK phosphorylation after CpG-DNA: almost completely
[14]
  inhibition of MyD88-mediated NF-κB activity: low μM concentrations
[15]
  TNFα release, Pam3Cys (TLR2): interfered with TNFα release
[16]
  TNFα release, LPS (TLR4): interfered with TNFα release
[17]
  inhibition of TIRAP-mediated NF-κB activity: low μM concentrations

## CC[C@@H]1[C@H](F)C(=O)N[C@@H]1COc1nccc2cc(C(N)=O)c(OC)cc12 [Pf-06650833, 1-{[(2S,3S,4S)-3-Ethyl-4-fluoro-5-oxopyrrolidin-2-yl]methoxy}−7-methoxyisoquinoline-6-carboxamide]
[18]
  IC50: 0.0024 µM

## NC(=O)[C@H]1CCS[C@@H]2C[C@]3(CCCN3C(=O)Cc3ccc(NC(=O)COc4ccc(Cl)cc4Cl)cc3)C(=O)N12 [ST2825]
[19]
  IC50: > 10 µM
